Assay results as given in ChEMBL document CHEMBL4261518, “Side chain-functionalized aniline-derived ursolic acid derivatives as multidrug resistance reversers that block the nuclear factor-kappa B (NF-κB) pathway and cell proliferation” (Medchemcomm, 2017).

How the values were obtained:
HepG2 = assay: Cytotoxicity against human HepG2 cells after 48 hrs by MTT assay; type: functional, cell-based; conditions: HepG2, 48 h
In short: (§1)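 Cells grown overnight in DMEM + 10% FBS at 37 °C under 5% CO2, then given a range of compound concentrations for 48 h. MTT added for about 4 h, medium replaced by DMSO, absorbance read at 570/630 nm. IC50 reported as mean ± SD of five independent experiments.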

NCI-H460 [1] = assay: Cytotoxicity against human NCI-H460 cells harboring pNF-kB-Luc assessed as reduction in cell viability after 7 hrs by MTT assay relative to control; parameters: concentration or dose not given beside the values; conditions: nci-h460, 7 h
[2] = Resistant factor, ratio of IC50 for human NCI-H460/DOX cells to IC50 for human NCI-H460 cells; type: functional
L02 = assay: Cytotoxicity against human HL7702 cells after 48 hrs by MTT assay; type: cell-based; conditions: L02, 48 h; in short: as §1
A549 = assay: Cytotoxicity against human A549 cells after 48 hrs by MTT assay; type: functional, cell-based; conditions: A549, 48 h; in short: as §1
MGC-803 = assay: Cytotoxicity against human MGC803 cells after 48 hrs by MTT assay; type: functional, cell-based; conditions: MGC-803, 48 h; in short: as §1
[3] = Cytotoxicity against human SPCA2 cells after 48 hrs by MTT assay; type: functional, cell-based; conditions: SPCA2, 48 h; in short: as §1
[4] = Cytotoxicity against human NCI-H460/DOX cells after 48 hrs by MTT assay; type: functional, cell-based; conditions: NCI-H460, 48 h; in short: as §1
T-24 = assay: Cytotoxicity against human T24 cells after 48 hrs by MTT assay; type: functional, cell-based; conditions: T-24, 48 h; in short: as §1
[5] = Cytotoxicity against human HepG2/DOX cells after 48 hrs by MTT assay; type: functional, cell-based; in short: as §1
[6] = Resistant factor, ratio of IC50 for human HepG2/DOX cells to IC50 for human HepG2 cells; type: functional
NCI-H460 [7] = assay: Cytotoxicity against human NCI-H460 cells after 48 hrs by MTT assay; type: functional, cell-based; conditions: NCI-H460, 48 h; in short: as §1
[8] = Inhibition of TNFalpha-induced NF-kB (unknown origin) activation expressed in human NCI-H460 cells after 7 hrs by luciferase reporter gene assay; type: cell-based; conditions: NCI-H460, 7 h
In short: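 NCI-H460 cells transiently co-transfected with pNF-κB-Luc reporter and pSV-β-galactosidase internal control by lipofectamine. Medium changed after 6 h, then 6 h further culture. TNF-α (15 ng ml–1) plus compound given together for 7 h. Luciferase ratio to TNF-α-only cells, corrected for non-TNF background and viability. IC50 from sigmoidal variable-slope fit.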

In the case of `C[C@H]1[C@H](C)CC[C@]2(C(=O)NCCN(C)C)CC[C@]3(C)C(=CC[C@@H]4[C@@]5(C)CCC(=O)C(C)(C)[C@@H]5CC[C@]43C)[C@H]12`, the IC50 (HepG2) is reported as 9.05 µM, the Activity (NCI-H460 [1]) is reported as less than 5% and the “Ratio IC50” value [2] is reported as 1.56. The IC50 (L02) was greater than 50 µM, the IC50 (A549) was 6.01 µM and the IC50 (MGC-803) was 7.35 µM. For the same compound, the IC50 [3] was 6.91 µM, the IC50 [4] was 6.8 µM and the IC50 (T-24) was 6.35 µM. The IC50 [5] was 11.4 µM, the “Ratio IC50” value [6] was 1.26 and the IC50 (NCI-H460 [7]) was 4.35 µM. For the same compound, the IC50 [8] was 0.94 µM.

With `Cc1ccc(NC(=O)[C@]23CC[C@@H](C)[C@H](C)[C@H]2C2=CC[C@@H]4[C@@]5(C)CCC(=O)C(C)(C)[C@@H]5CC[C@@]4(C)[C@]2(C)CC3)cc1` the IC50 (HepG2) was 17.6 µM, the Activity (NCI-H460 [1]) was less than 5% and the “Ratio IC50” value [2] was 1.76. For the same compound, the IC50 (L02) was greater than 50 µM, the IC50 (A549) was 17.9 µM and the IC50 (MGC-803) was 18.6 µM. It also gave an IC50 [3] of 17.3 µM, an IC50 [4] of 20.9 µM and an IC50 (T-24) of 20.1 µM. For the same compound, the IC50 [5] was 28.5 µM, the “Ratio IC50” value [6] was 1.62 and the IC50 (NCI-H460 [7]) was 11.9 µM. For the same compound, the IC50 [8] was 5.43 µM.

For `CC(=O)O[C@H]1CC[C@]2(C)[C@H]3CC=C4[C@@H]5[C@@H](C)[C@H](C)CC[C@]5(C(=O)Nc5ccccc5)CC[C@@]4(C)[C@]3(C)CC[C@H]2C1(C)C`, the IC50 (HepG2) was 12.6 µM, the Activity (NCI-H460 [1]) was less than 5% and the “Ratio IC50” value [2] was 1.52. The IC50 (L02) was greater than 50 µM, the IC50 (A549) was 12.9 µM and the IC50 (MGC-803) was 14.8 µM. It also gave an IC50 [3] of 11.7 µM, an IC50 [4] of 17.2 µM and an IC50 (T-24) of 13.1 µM. The IC50 [5] was 27.4 µM, the “Ratio IC50” value [6] was 2.17 and the IC50 (NCI-H460 [7]) was 11.4 µM. For the same compound, the IC50 [8] was 2.33 µM.

With `Cc1ccc(NC(=O)COC(=O)[C@]23CC[C@@H](C)[C@H](C)[C@H]2C2=CC[C@@H]4[C@@]5(C)CCC(=O)C(C)(C)[C@@H]5CC[C@@]4(C)[C@]2(C)CC3)cc1` the IC50 (HepG2) was 20.1 µM, the Activity (NCI-H460 [1]) was less than 5% and the “Ratio IC50” value [2] was 2.18. For the same compound, the IC50 (L02) was greater than 50 µM, the IC50 (A549) was 13.1 µM and the IC50 (MGC-803) was 16.6 µM. The IC50 [3] was 15.6 µM, the IC50 [4] was 23.8 µM and the IC50 (T-24) was 15.7 µM. The IC50 [5] was 39.7 µM, the “Ratio IC50” value [6] was 1.98 and the IC50 (NCI-H460 [7]) was 10.9 µM. The IC50 [8] was 8.04 µM.
